# Compound activity as filed in PubChem.
# The entries come from a sample that favours hits as a whole.
# MKP-1 inh: inhibitors of human MKP-1 phosphatase; recombinant MKP-1, OMFP hydrolysis fluorescence; inhibition, %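 (compounds tested at a single concentration somewhere between 10 and 100 µM)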; 65,000 tested, 0.15% active;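 active = inhibition above about 50%, limit read from the data; inconclusive = inhibition over screen mean plus 3 SD, below that limit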
# Target sequence (P28562 whole entry, looked up): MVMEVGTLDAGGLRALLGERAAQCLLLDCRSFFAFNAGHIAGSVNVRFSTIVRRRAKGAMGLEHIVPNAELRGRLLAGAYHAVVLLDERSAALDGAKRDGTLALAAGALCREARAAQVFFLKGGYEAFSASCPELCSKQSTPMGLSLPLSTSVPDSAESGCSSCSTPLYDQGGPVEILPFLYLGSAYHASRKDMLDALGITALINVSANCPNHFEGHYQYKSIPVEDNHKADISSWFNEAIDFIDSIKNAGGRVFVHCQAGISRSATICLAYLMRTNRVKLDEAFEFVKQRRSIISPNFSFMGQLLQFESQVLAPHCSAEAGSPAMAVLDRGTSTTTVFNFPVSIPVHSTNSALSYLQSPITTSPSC
# MMP13 inh: blocks human MMP13 activity. P45452. MMP-13 fTHP FRET cleavage, Mca fluorescence. inhibition, % at 4 µM. 65,000 tested, 0.07% active. AID 570;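 active = inhibition above the mean of compound-free control plate wells plus 3 SD, cut at about 14% in these data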
# HePTP inhibitor: inhibitors of human HePTP phosphatase; recombinant HePTP phosphatase activity, OD absorbance; inhibition, % at 20 µM; 110,000 tested, 0.64% active; P35236; in the data active = inhibition above about 50%; inconclusive = no clear call, values can overlap the other calls
# Ecoli tolC: E. coli tolC mutant growth inhibition. growth inhibition, % at 10 µM (by protocol). AID 573. E. coli BW25113 tolC mutant growth, OD615. 65,000 tested, 2.2% active;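 active = growth inhibition at or above a cutoff equal to the mean over every tested compound plus 3 SD, cut at about 60% in these data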;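 note: growth measured after 20 h incubation at 37 °C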
#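 signal = optical density read at 615 nm | test system = E. coli ΔtolC::kan strain BW25113 | timing = 20 h compound exposure of bacteria at 37 °C | buffer or medium = LB medium plus 50 µg/mL kanamycin | compound dosing = 10 µM final, single dose | evaluation = % inhibition of E. coli growth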
# Cdc25B block: inhibitors of human Cdc25B phosphatase | recombinant Cdc25B, OMFP fluorescence Ex485/Em525 | inhibition, %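 (compounds tested at 10 µM final in the well)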 | 65,000 tested, 0.1% active; in the data active = inhibition above about 50%
# E coli WT exp: blocks growth of wild type E. coli BW25113; OD600 absorbance; AID 710; 98,000 tested, 0.15% active; growth inhibition, % at 100 µM;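 active = growth inhibition above about 50% at one test dose, limit read from the data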;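 note: growth measured after 20 h incubation at 37 °C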
# Redox 05 DTT: generates H2O2 by redox cycling in 0.5 mM DTT; shares compounds with Cdc25B block; cell-free redox cycling H2O2 generation; EC50, µM; 30 tested, 50% active; AID 682; in the data active = EC50 below about 30 µM
# Redox 1 DTT: counter-screen for Cdc25B probes: redox cycling H2O2 in 1 mM DTT. shares compounds with Cdc25B block. cell-free redox cycling H2O2 generation. EC50, µM. 30 tested, under 10 active; in the data active = EC50 below about 50 µM
# Redox H2O2: redox cycling H2O2 generation, MKP probe counter-screen. shares compounds with MKP-1 inh. DTT, phenol red/HRP. EC50, µM. 60 tested, under 10 active; call rule not given here
# A number is an active result; – = inactive; ? = inconclusive; · = no result given.
SMILES,MKP-1 inh,MMP13 inh,HePTP inhibitor,Ecoli tolC,Cdc25B block,E coli WT exp,others
Cc1nc2c(C(=O)NCCC3=CCCCC3)c[nH]n2c(=O)c1Cl,54,–,–,79,–,–,Redox H2O2=–
CC(C)(C)N1C(=O)Cc2c1nc(N)c1c(N)nc(N3CCCCC3CO)c(C#N)c21 (centres undefined),53,–,–,80,–,–,Redox H2O2=–
CCOC(=O)c1cc(-c2ccc(/C=C3/C(=O)NC(=O)C(C#N)=C3C)o2)ccc1Cl,·,·,·,·,·,–,
O=C(O)C1Nc2c(O)cccc2C2C=CCC12 (centres undefined),–,–,·,–,56,·,Redox 05 DTT=–;Redox 1 DTT=–
Cc1nc2c(C(=O)NCc3ccc4c(c3)OCO4)c[nH]n2c(=O)c1Cl,–,–,–,–,–,–,
CN(C)c1ccc(/C=C2\SC(N3CCN(C4=NC(=O)/C(=C\c5ccc(N(C)C)cc5)S4)CC3)=NC2=O)cc1,·,·,–,·,·,·,
COc1ccc(Cl)cc1/C=C(/C#N)C(=O)Nc1cccc(Br)c1,·,·,–,·,·,·,
O=C(CCc1nc(-c2ccccc2F)no1)Nc1ccc(Oc2ccccc2)cc1,–,–,–,81.2,–,–,
CCc1ccc(/C=C2/C(=O)NC(=O)N(c3cccc(C)c3)C2=O)cc1,·,·,–,·,·,·,
CN(Cc1ccccc1)Cc1nc2c(c(=O)n(C)c(=O)n2C)n1CCCc1ccccc1,–,–,·,100.0,–,–,
CC(C)Cn1c(N)c(C(=O)COC(=O)c2cc(-c3ccco3)nc3ccccc23)c(=O)n(C)c1=O,50.6,–,·,–,–,–,Redox H2O2=–
O=C1C=C(NCc2ccc(Cl)c(Cl)c2)CC1,70,–,–,–,–,–,Redox H2O2=–
COc1cc(/C=N/N2CCN(Cc3ccc(C)cc3)CC2)cc(OC)c1O,·,·,–,·,·,·,
Cc1cc(C)c2oc(-c3ccc(NC(=O)c4ccccc4[N+](=O)[O-])cc3)nc2c1,·,·,–,·,·,·,
Cc1nn(-c2ccccc2)c(C)c1C(=O)OCC(=O)c1c(N)n(CC(C)C)c(=O)n(C)c1=O,–,–,–,–,–,–,
COc1ccc(Br)cc1/C=N/NC(=O)C1CC(c2ccccc2)(c2ccccc2)C1,·,·,–,·,·,·,
Cc1ccc(C2(C)CC(C)(C)N(C(=O)C3CCCO3)c3ccccc32)cc1 (centres undefined),·,·,–,·,·,·,
CC(=O)c1cccc(NC(=O)c2ccccc2C)c1,·,·,–,·,·,·,
O=c1[nH]c(Nc2ccccc2)cc2ccccc12,–,–,–,–,85,–,Redox 05 DTT=–;Redox 1 DTT=–
O=c1oc2cc(O)c([N+](=O)[O-])cc2cc1-c1csc(-c2cc3ccccc3oc2=O)n1,·,·,84,·,·,·,
CCn1cc(C(=O)NCCc2ccccc2)c(=O)c2cc(F)c(N3CCN(C)CC3)cc21,–,–,–,–,–,–,
c1ccc(-c2nc(NCC3CCCO3)c3ccccc3n2)nc1 (centres undefined),–,–,–,–,–,–,
O=C(Nc1cccc(Cl)c1)N(CCCN1CCOCC1)Cc1ccccc1F,–,–,–,68,–,–,
CN(C)S(=O)(=O)c1ccc(C(=O)Nc2nnc(-c3ccc4c(c3)CCCC4)o2)cc1,·,·,·,·,·,–,
O=C(NC1=NCCS1)c1ccc(OCC2CCCO2)cc1 (centres undefined),–,–,–,–,54.9,–,
SMILES,MKP-1 inh,MMP13 inh,HePTP inhibitor,Ecoli tolC,Cdc25B block,E coli WT exp,others
CCn1cc(C(=O)NCc2ccc3c(c2)OCO3)c(=O)c2cc(F)c(N3CCN(C)CC3)cc21,–,–,–,100.0,–,100.0,
N#Cc1c(N2CCCC2)nc(N)c2c(N)nc(N3CCCC3)cc12,76,–,·,–,101,–,Redox 05 DTT=13;Redox 1 DTT=27;Redox H2O2=–
O=C(OC1CCCCC1)c1ccc2c(c1)C1C=CCC1C(C(=O)O)N2 (centres undefined),52,–,·,–,63,–,Redox 05 DTT=–;Redox 1 DTT=–;Redox H2O2=–
O=C(Cc1nc2ccccc2s1)c1ccc(O)cc1O,–,–,–,–,–,–,
CCOc1ccc(-c2cc3nc(C4CCN(C(=O)OC(C)(C)C)CC4)c(C(=O)O)cn3n2)cc1,64,–,–,–,–,–,Redox H2O2=–
CC1=C(/C=C/C(C)=C/C=C/C(C)=C/C(=O)O)C(C)(C)CCC1,56,–,–,–,–,·,Redox H2O2=–
O=C(Nc1ccccc1)N(CCCN1CCOCC1)Cc1ccccc1F,–,–,–,–,–,–,
CC(=O)c1c(C)n([O-])c2cc(C)ccc2[n+]1=O,–,–,–,91,–,–,
CC1=C(C(=O)OCc2ccccc2)C(c2ccccc2Cl)C2=C(CC(C)(C)CC2=O)N1 (centres undefined),·,·,–,·,·,·,
CCOc1ccc2noc3c2c1C(=O)c1ccccc1-3,65,–,–,–,92,–,Redox 05 DTT=–;Redox 1 DTT=–;Redox H2O2=–
Cn1cccc1Cc1nnc(SCC(=O)Nc2ccc(Cl)cc2)n1-c1ccc(F)cc1,–,–,–,70.8,–,–,
CN(C)c1ccc(/C=C2/SC(N=Nc3c(O)[nH]c4ccccc34)=NC2=O)cc1,·,·,59.2,·,·,·,
CCOC(=O)CN1CC23C=CC(O2)C(C(=O)Nc2ccc(OC)cc2OC)C3C1=O (centres undefined),–,–,–,–,–,–,
COc1ccc(Cn2nnnc2C(c2cc3cc(C)ccc3[nH]c2=O)N2CCOCC2)cc1 (centres undefined),–,–,–,–,–,–,
O=C1Cc2ccccc2C(=O)N1CCc1ccccc1,–,–,–,–,59,–,Redox 05 DTT=–;Redox 1 DTT=–
COc1ccc(-c2cc(C(=O)N3CCN(Cc4ccccc4)CC3)c3ccccc3n2)cc1OC,·,·,–,·,·,·,
CCOc1ccccc1NC(=O)c1c(NC(=O)c2ccccc2Cl)sc2c1CCC(C)C2 (centres undefined),·,·,–,·,·,·,
O=C(/C=C/c1cccc([N+](=O)[O-])c1)Nc1ccc2oc(-c3ccccc3F)nc2c1,·,·,–,·,·,·,
O=C1C(=O)N(c2cccnc2)C(c2ccc(Cl)cc2)/C1=C(\O)c1ccc(Cl)cc1 (centres undefined),·,·,–,·,·,·,
CC1=C(C(=O)Nc2cccc(Cl)c2)C(c2ccc(F)cc2)NC(=O)N1 (centres undefined),·,·,–,·,·,·,
CCCCCCOC(=O)C(C#N)c1nc2ccccc2nc1N1CCCCC1 (centres undefined),–,–,–,–,–,–,
CCOC(=O)CCc1c(C)nc2cc(-c3ccccc3)[nH]n2c1=O,·,·,–,·,·,·,
CC(C)Oc1ccc(-c2cc(C(=O)NCCN3CCOCC3)c3ccccc3n2)cc1,·,·,·,·,·,–,
O=C(NC(=Nc1ccccc1)N1CCOCC1)Nc1ccccc1,–,15.8,–,–,–,–,
CCOc1c(Br)cc(/C=C2N=C(/C=C/c3ccccc3)OC/2=O)cc1OC,·,·,–,·,·,·,
O=C(NC1(O)C(=O)c2ccccc2C1=O)c1ccccc1,62,–,–,–,96,–,Redox 05 DTT=29;Redox 1 DTT=–;Redox H2O2=–
COc1cc(/C=C(/C#N)c2ccc(F)cc2)ccc1OCc1ccc(C(=O)O)o1,62.3,–,–,100.0,–,–,Redox H2O2=–
Cc1ccc(C)c(S(=O)(=O)C(C#N)c2nc3ccccc3nc2N2CCOCC2)c1 (centres undefined),?,–,–,70,–,–,
O=[N+]([O-])c1cc([N+](=O)[O-])c2oc(-c3ccccc3)c(Br)c2c1O,·,·,104.2,·,·,·,
COc1ccccc1C(O)(C(=O)Nc1ccccn1)c1ccccc1OC,·,·,–,·,·,·,
